From ChEMBL document CHEMBL1156035, “(3R,5S,7as)-(3,5-Bis(4-fluorophenyl)tetrahydro-1H-oxazolo[3,4-c]oxazol-7a-yl)methanol, a novel neuroprotective agent” (J Med Chem, 2009)
Active and inactive are the calls of the source. The calls are words filed in the database; no cut-off is given here.

Key:
Bos taurus [1] = organism: Bos taurus; experiment: Induction of bovine tubulin aggregation at 100 to 400 uM after 30 mins by electron microscopy
Bos taurus [2] = organism: Bos taurus; experiment: Induction of bovine tubulin assembly assessed as microtubule formation at 100 to 400 uM after 30 mins by electron microscopy
[3] = Neuroprotective effect against beta-amyloid (25-35)-induced cell death in Sprague-Dawley rat cortical neuron treated 2 hrs before beta-amyloid (25-35) challenge measured after 48 hrs by propidium iodide staining-based fluorescence microscopy; format: functional; settings: Cortical neurone
Procedure, shortened: (§1)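 Rat cortical neurons from embryonic day 18 Sprague–Dawley fetuses, plated on poly-D-lysine and kept serum-free in DMEM/F12 with N2, were used after 5 days. Compound (0.5–60 nM) was added about 2 h before 10 μM Aβ25–35 or Aβ1–42, preaggregated 24 h at 37 °C in Tris pH 7.4. Vehicle DMSO was ≤0.04%. After 48 h, cells were stained 30 min with 20 μM propidium iodide and 150 nM calcein-AM. Live and dead cells were counted in 6–12 fields from duplicate dishes across at least two preparations (about 1500 cells). Student's t test was used.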

Bos taurus [4] = organism: Bos taurus; experiment: Induction of P-gp-mediated rhodamine 123 uptake in BBMEC at 1 to 50 uM
Procedure, shortened: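 Primary bovine brain microvessel endothelial cells in 24-well plates were rinsed and equilibrated 10 min in warm PBSA. They were preincubated 30 min at 37 °C with compound at 1–50 μM, then given 5 μM rhodamine 123 for 2 h. Cells were rinsed with ice-cold PBS and lysed in 0.5% Triton X-100/0.2 M NaOH. Rhodamine 123 fluorescence was normalized to BCA protein. Cyclosporine A served as positive control.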

Cortical neurone [5] = experiment: Neuroprotective effect against beta-amyloid (1-42)-induced cell death in Sprague-Dawley rat cortical neuron at 0.5 to 60 nM treated 2 hrs before beta-amyloid (1-42) challenge measured after 48 hrs by propidium iodide staining-based fluorescence microscopy; format: functional; procedure, shortened: as §1
Bos taurus [6] = organism: Bos taurus; experiment: Induction of bovine tubulin assembly assessed as microtubule formation at 200 to 400 uM after 30 mins by DAPI staining-based fluorescence assay in absence of GTP
Procedure, shortened: (§2)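 DAPI fluorescence assembly assay: bovine brain microtubule protein (containing MAPs) at 2 mg/mL in PEM buffer (0.1 M PIPES, 1 mM MgSO4, 1 mM EGTA, pH 6.9), 4% DMSO and 10 μM DAPI, without GTP, with varying compound concentrations. Plates were incubated 30 min at 37 °C and fluorescence was read. Values were corrected for a no-compound control and expressed relative to the maximum given by 25 μM paclitaxel.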

Bos taurus [7] = organism: Bos taurus; experiment: Induction of bovine tubulin assembly assessed as formation of pelleted protein at 100 to 400 uM after 30 mins by centrifugation assay relative to paclitaxel in presence of GTP
Cortical neurone [8] = experiment: Neuroprotective effect against paraquat-induced cell death in Sprague-Dawley rat cortical neuron at 100 nM treated 2 hrs before paraquat challenge measured after 48 hrs by propidium iodide staining-based fluorescence microscopy; format: functional
Cortical neurone [9] = experiment: Neuroprotective effect against staurosporine-induced cell death in Sprague-Dawley rat cortical neuron at 100 nM treated 2 hrs before staurosporine challenge measured after 48 hrs by propidium iodide staining-based fluorescence microscopy; format: functional
[10] = Apparent passive permeability from luminal to abluminal side of BBMEC at 10 uM up to 1.5 hrs; format: ADME, Bos taurus; settings: cattle
Procedure, shortened: (§3)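 Bovine brain microvessel endothelial cell monolayers, confluent on 0.4 μm polycarbonate membranes coated with collagen and fibronectin, mounted in side-by-side diffusion chambers with PBSA. The donor side (luminal or abluminal) received 10 μM unlabeled compound plus trace tritiated compound. Receiver samples were taken at time points up to 90 min and counted by liquid scintillation.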

Bos taurus [11] = organism: Bos taurus; experiment: Induction of bovine tubulin assembly assessed as microtubule formation at 100 uM after 30 mins by DAPI staining-based fluorescence assay in absence of GTP; procedure, shortened: as §2
Bos taurus [12] = organism: Bos taurus; experiment: Displacement of [3H]paclitaxel from bovine microtubule at 400 uM
Procedure, shortened: (§4)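 Competitive binding: microtubules were formed from bovine brain microtubule protein (2 mg/mL) in PEM buffer with 0.5 mM GTP. Conditions were 100 μM tritiated compound with 0–40 μM paclitaxel, or 20 μM [3H]paclitaxel with 0–400 μM competitor, at 37 °C for 10 min. Pellets were spun at 100000g for 4 min, dissolved in 0.1 M NaOH, and radioactivity and protein were measured.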

[13] = Apparent passive permeability from abluminal to luminal side of BBMEC at 10 uM up to 1.5 hrs; format: ADME, Bos taurus; settings: cattle; procedure, shortened: as §3
Cortical neurone [14] = experiment: Neuroprotective effect against H2O2-induced cell death in Sprague-Dawley rat cortical neuron at 100 nM treated 2 hrs before H2O2 challenge measured after 48 hrs by propidium iodide staining-based fluorescence microscopy; format: functional
Bos taurus [15] = organism: Bos taurus; experiment: Stabilization of bovine microtubule against cold-induced […] assessed as pelleted protein level at 400 uM by centrifugation assay
Cortical neurone [16] = experiment: Neuroprotective effect against thapsigargin-induced cell death in Sprague-Dawley rat cortical neuron at 100 nM treated 2 hrs before thapsigargin challenge measured after 48 hrs by propidium iodide staining-based fluorescence microscopy; format: functional
Bos taurus [17] = organism: Bos taurus; experiment: Displacement of [3H](3R,5S,7as)-(3,5-bis(4-fluorophenyl)tetrahydro-1H-oxazolo[3,4-c]oxazol-7a-yl)methanol from bovine microtubule at 40 uM; procedure, shortened: as §4
Bos taurus [18] = organism: Bos taurus; experiment: Induction of bovine tubulin assembly assessed as microtubule formation at 25 uM after 30 mins by DAPI staining-based fluorescence assay in absence of GTP; procedure, shortened: as §2
Bos taurus [19] = organism: Bos taurus; experiment: Stabilization of bovine microtubule against cold-induced […] assessed as pelleted protein level at 20 uM by centrifugation assay

OCC1(CO)COC(c2ccc(F)cc2)N1 (stereo not given)
Activity (Bos taurus [1]): Active
Activity (Bos taurus [2]): inactive
EC50 [3]: 0.04 µM

OC[C@]12CO[C@H](c3ccc(F)cc3)N1[C@H](c1ccc(F)cc1)OC2
Activity (Bos taurus [4]): inactive
Activity (Cortical neurone [5]): Active
Activity (Bos taurus [1]): Active
Activity (Bos taurus [2]): inactive
Activity (Bos taurus [6]): inactive
Activity (Bos taurus [7]): 10%
Activity (Cortical neurone [8]): Active
Activity (Cortical neurone [9]): Active
Papp at 1.5 h, 10 µM [10]: 286 ×10⁻⁶ cm/s
Activity (Bos taurus [11]): Active
Activity (Bos taurus [12]): 40%
EC50 [3]: 0.005 µM
Papp at 1.5 h, 10 µM [13]: 244 ×10⁻⁶ cm/s
Activity (Cortical neurone [14]): Active
Activity (Bos taurus [15]): 9%
Activity (Cortical neurone [16]): Active

CC(=O)O[C@H]1C(=O)[C@@]2(C)[C@H]([C@H](OC(=O)c3ccccc3)[C@]3(O)C[C@H](OC(=O)[C@H](O)[C@@H](NC(=O)c4ccccc4)c4ccccc4)C(C)=C1C3(C)C)[C@]1(OC(C)=O)CO[C@@H]1C[C@@H]2O
Activity (Bos taurus [17]): 42%
Activity (Bos taurus [18]): 20%
Activity (Bos taurus [19]): 79%

OCC12CO[C@H](c3ccc(F)cc3)N1[C@@H](c1ccc(F)cc1)OC2 (relative stereo)
Activity (Bos taurus [1]): Active
Activity (Bos taurus [2]): inactive
EC50 [3]: 0.05 µM
